One data set has as its system Helicobacter pylori. In words: Antibacterial activity against Helicobacter pylori ATCC 700392 by broth microdilution method. In kind it is functional. The procedure, abridged: (§1)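 CLSI broth microdilution on wild-type strains. E. coli ATCC 8739, P. aeruginosa ATCC 27853 and K. pneumoniae ATCC 10031 served as Gram-negatives. S. aureus ATCC 6538 and E. faecalis ATCC 19433 served as Gram-positives. H. pylori ATCC 700392 was tested as the […]. Ciprofloxacin was the reference drug. MIC is given in μM as the mean of three experiments.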
In general terms: In broth dilution the organism is exposed to a series of concentrations in liquid medium.

The subject of a further data set is RAW264.7. In words: Cytotoxicity against mouse RAW264.7 cells at 25 ug/ml incubated for 48 hrs by MTT assay. In kind it is toxicity, cell-based. Particulars: raw264.7, 48 h, at 25 µg/mL. In outline: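 RAW 264.7 mouse macrophages were grown in RPMI with 10% FBS plus penicillin/streptomycin to 80–90% confluency. About 5000 cells/well were seeded on poly-L-lysine-coated plates and held 24 h at 37 °C, 5% CO2. Compound was added at 25 μg mL−1 for 48 h at 37 °C. MTT (0.5 mg mL−1) was added for 3 h, and formazan was read at 595 and 625 nm. Result is % inhibition.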
(Tetrazolium dyes change colour on reduction, which living cells bring about.)

Another data set relates to Staphylococcus aureus. In words: Antibacterial activity against Staphylococcus aureus ATCC 6538 by broth microdilution method. Type of data set: functional. The procedure, abridged:
as §1

The subject of data set [1] is Mycobacterium tuberculosis. Briefly: Potency index, ratio of ethambutol MIC to test compound MIC for antitubercular activity against Mycobacterium tuberculosis H37Rv. In kind it is functional.
For the next data set, the system named is Pseudomonas aeruginosa. Briefly: Antibacterial activity against Pseudomonas aeruginosa ATCC 27853 by broth microdilution method. Type of data set: functional. The procedure, abridged: as §1
For another data set, the system named is Klebsiella pneumoniae. Briefly: Antibacterial activity against Klebsiella pneumoniae ATCC 10031 by broth microdilution method. In kind it is functional. The procedure, abridged:
as §1

The subject of data set [2] is Enterococcus faecalis. Briefly: Antibacterial activity against Enterococcus faecalis ATCC 19433 by broth microdilution method. Type of data set: functional. In outline:
as §1

For data set [3], the system named is Enterococcus faecalis. Briefly: Potency index, ratio of nitazoxanide MIC to test compound MIC for antibacterial activity against Enterococcus faecalis ATCC 19433. Type of data set: functional.
Data set [4] relates to Mycobacterium tuberculosis. In words: Potency index, ratio of nitazoxanide MIC to test compound MIC for antitubercular activity against Mycobacterium tuberculosis H37Rv. Type of data set: functional.
Data set [5] has as its system Mycobacterium tuberculosis. Briefly: Antimycobacterial activity against Mycobacterium tuberculosis H37Rv incubated for 7 days by alamar blue assay. Type of data set: functional. Particulars: 168 h, time 7 day. In outline: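 Two-fold serial dilutions in 7H9-S, with growth and sterile controls, incubated at 37 °C for 7 days. Alamar Blue then added and incubated overnight. MIC is the lowest concentration preventing the blue-to-pink change. Means of three experiments.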
Background: Alamar Blue is a resazurin reagent that responds to reducing activity.

A further data set has as its system Escherichia coli. In words: Antibacterial activity against Escherichia coli ATCC 8739 by broth microdilution method. Type of data set: functional. In outline: as §1
The nature of data set [6]: Selectivity index, ratio of cytotoxicity against mouse RAW264.7 cells to MIC for Mycobacterium tuberculosis H37Rv. Type of data set: toxicity, cell-based. Conditions: read-out: Selectivity Index. The procedure, abridged: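 SI is cytotoxicity divided by the MABA MIC (μg mL⁻¹) against H37Rv. For cytotoxicity, RAW 264.7 cells were grown in RPMI with 10% FBS and penicillin/streptomycin. About 5000 cells per well were seeded on poly-L-lysine plates and held 24 h at 37 °C, 5% CO2. Compounds were added at 25 μg mL⁻¹ for 48 h, then MTT (0.5 mg mL⁻¹) for 3 h. Formazan was read at 595/625 nm and reported as % inhibition.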

Data on one compound can be found in ChEMBL document CHEMBL5356992, “New nitazoxanide derivatives: design, synthesis, biological evaluation, and molecular docking studies as antibacterial and antimycobacterial agents” (RSC Med Chem, 2023).

The structures appear in SMILES notation. Converted amounts (≈) assume the structure as drawn.

In general, MIC refers to the lowest concentration found to suppress growth. A lower MIC goes with a more susceptible organism. Consider `CC(=O)Oc1cc(N=[N+]=[N-])ccc1C(=O)Nc1ncc([N+](=O)[O-])s1`, for which the MIC in the data set on Helicobacter pylori amounted to 11.5 µM (≈ 4 µg/mL); in the data set on Staphylococcus aureus, 11.5 µM (≈ 4 µg/mL); in the data set with Pseudomonas aeruginosa, 91.9 µM (≈ 32 µg/mL); with Klebsiella pneumoniae, 34.5 µM (≈ 12 µg/mL); with Enterococcus faecalis [2], 2.15 µM (≈ 0.749 µg/mL); in data set [5] it was 1.56 µg/mL (≈ 4.48 µM). This compound also gave an MIC in the data set with Escherichia coli of 8.61 µM (≈ 3 µg/mL). Besides, in the data set with RAW264.7, the Cell growth inhibition worked out at 17.54%. The values for the Ratio (in [1]; with Enterococcus faecalis [3]; in data set [4]) were 1.7, 25 and 5, respectively. Besides, in [6], the selectivity ratio was determined as 16.
